Paper PMC11584596 (IDCases, 2024)
Converted amounts (≈) assume the structure as drawn. Like-named read-outs stand apart in the source and are kept apart here.

Legend:
[1] = test system: methicillin-resistant Staphylococcus epidermidis (MRSE); assay: Antimicrobial susceptibility; format: cell-based; conditions: for MIC: Staphylococcus epidermidis, MRSE; for MIC^1: MRSE isolate from sample 1 of periprosthetic fluid at diagnosis; for MIC^2: MRSE isolate from sample 2 of periprosthetic fluid at diagnosis
In short: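 Two MRSE isolates, each recovered from a separate sample of periprosthetic fluid taken by sterile drainage at diagnosis. A susceptibility profile was recorded for each isolate.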

Gram-positive infections = conditions: 30 of 32 patients who received at least two doses of oritavancin; cited from earlier work
[2] = test system: shoulder PJI caused by methicillin-resistant Staphylococcus epidermidis (MRSE); assay: Clinical course of shoulder prosthetic joint infection under oritavancin; format: in vivo, human (patient); conditions: ten sequential doses of 1200 mg over 28 weeks; single patient

Compound	MIC ([1]; read-out: MIC^1)	MIC ([1]; read-out: MIC^2)	MIC^1 [1]	other results
CC1(C)S[C@@H]2[C@H](NC(=O)[C@H](N)c3ccccc3)C(=O)N2[C@H]1C(=O)O [Ampicillin]	> 2 µg/mL	–	–	–
O=C(O)c1cn(C2CC2)c2cc(N3CCNCC3)c(F)cc2c1=O [Ciprofloxacin]	> 4 µg/mL	> 4 µg/mL	–	–
CCC[C@@H]1C[C@@H](C(=O)N[C@@H]([C@H]2O[C@H](SC)[C@H](O)[C@@H](O)[C@H]2O)[C@H](C)Cl)N(C)C1 [Clindamicin]	≤ 0.25 µg/mL	0.25 µg/mL (≈ 0.588 µM)	–	–
CC[C@H]1OC(=O)[C@H](C)[C@@H](O[C@H]2C[C@@](C)(OC)[C@@H](O)[C@H](C)O2)[C@H](C)[C@@H](O[C@@H]2O[C@H](C)C[C@H](N(C)C)[C@H]2O)[C@](C)(O)C[C@@H](C)C(=O)[C@H](C)[C@@H](O)[C@]1(C)O [Eritromicin]	–	–	≤ 0.25 µg/mL	MIC^2 [1]: 1 µg/mL (≈ 1.36 µM)
C[C@@H]1O[C@@H]1P(=O)(O)O [Fosfomicin c/G6P, Fosfomicin]	–	–	≤ 16 µg/mL	–
CC(=O)O[C@H]1C[C@@]2(C)[C@@H](C[C@@H](O)[C@H]3[C@@]4(C)CC[C@@H](O)[C@@H](C)[C@@H]4CC[C@@]32C)/C1=C(\CCC=C(C)C)C(=O)O [Fusidic Acid]	> 8 µg/mL	16 µg/mL (≈ 31 µM)	–	–
CNC(C)C1CCC(N)C(OC2C(N)CC(N)C(OC3OCC(C)(O)C(NC)C3O)C2O)O1 (centres unmarked) [Gentamicin]	≤ 1 µg/mL	≤ 0.5 µg/mL	–	–
CC(=O)NC[C@H]1CN(c2ccc(N3CCOCC3)c(F)c2)C(=O)O1 [Linezolid]	1 µg/mL (≈ 2.96 µM)	2 µg/mL (≈ 5.93 µM)	–	–
COc1c(N2C[C@@H]3CCCN[C@@H]3C2)c(F)cc2c(=O)c(C(=O)O)cn(C3CC3)c12 [Moxifloxacin]	> 1 µg/mL	–	–	–
CN[C@H](CC(C)C)C(=O)N[C@H]1C(=O)N[C@@H](CC(N)=O)C(=O)N[C@H]2C(=O)N[C@H]3C(=O)N[C@H](C(=O)N[C@H](C(=O)O)c4cc(O)cc(O)c4-c4cc3ccc4O)[C@H](O[C@H]3C[C@](C)(N)[C@@H](O)[C@H](C)O3)c3ccc(c(Cl)c3)Oc3cc2cc(c3O[C@@H]2O[C@H](CO)[C@@H](O)[C@H](O)[C@H]2O[C@H]2C[C@](C)(NCc3ccc(-c4ccc(Cl)cc4)cc3)[C@@H](O)[C@H](C)O2)Oc2ccc(cc2Cl)[C@H]1O [Oritavancin]	–	–	–	clinical success (Gram-positive infections): 93.8%; side effects [2]: no side effects reported
Cc1onc(-c2ccccc2)c1C(=O)N[C@@H]1C(=O)N2[C@@H]1SC(C)(C)[C@@H]2C(=O)O [Oxacillin]	> 2 µg/mL	> 2 µg/mL	–	–
CO[C@H]1/C=C/O[C@@]2(C)Oc3c(C)c(O)c4c(O)c(c(/C=N/N5CCN(C)CC5)c(O)c4c3C2=O)NC(=O)/C(C)=C\C=C\[C@H](C)[C@H](O)[C@@H](C)[C@@H](O)[C@@H](C)[C@H](OC(C)=O)[C@@H]1C [Rifampin]	> 1 µg/mL	> 2 µg/mL	–	–
CN(C)[C@@H]1C(O)=C(C(N)=O)C(=O)[C@@]2(O)C(O)=C3C(=O)c4c(O)cccc4[C@@](C)(O)[C@H]3C[C@@H]12 [Tetraciclin]	–	–	1 µg/mL (≈ 2.25 µM)	MIC^2 [1]: 2 µg/mL (≈ 4.5 µM)
CN(C)c1cc(NC(=O)CNC(C)(C)C)c(O)c2c1C[C@H]1C[C@H]3[C@H](N(C)C)C(O)=C(C(N)=O)C(=O)[C@@]3(O)C(O)=C1C2=O [Tigeciclin]	–	–	≤ 0.25 µg/mL	MIC^2 [1]: 0.25 µg/mL (≈ 0.427 µM)
Daptomicin	–	–	–	MIC^2 [1]: 0.25 µg/mL
Teicoplanin	–	–	< 2 µg/mL	–
Vancomicin	–	–	2 µg/mL	MIC^2 [1]: ≤ 0.5 µg/mL
